Assay results from ChEMBL document CHEMBL5316278, “Chemical Blockage of the Mitochondrial Rhomboid Protease PARL by Novel Ketoamide Inhibitors Reveals Its Role in PINK1/Parkin-Dependent Mitophagy” (J Med Chem, 2023).
The source made the active and inactive calls. No cut-off for these calls is given here. *1 amine or outer side, *2 acyl side, *3 side chain or, on linkers, in order; H or OH if unused. Where a SMILES comes first, the peptide text is derived from it. [ ]: non-standard residue; d: D form. The star is where a group is joined. NH(4-phenylbutyl) = c1ccc(CCCCN*)cc1; X1 = C[C@H](N[*:1])C(=O)C(=O)[*:2]

Columns and labels:
[1] = target: T1, Presenilin-associated rhomboid-like protein, mitochondrial (Homo sapiens) (UniProt Q9H300); assay: Inhibition of human PARL expressed in human T-REx-293 cells overexpressing PINK1 transfected with mito-mCherry and Parkin-mEGFP assessed as Parkin recruitment in mitochondria at 5 uM incubated for 3 hrs by fluorescence based microscopic analysis
T1 sequence (whole entry): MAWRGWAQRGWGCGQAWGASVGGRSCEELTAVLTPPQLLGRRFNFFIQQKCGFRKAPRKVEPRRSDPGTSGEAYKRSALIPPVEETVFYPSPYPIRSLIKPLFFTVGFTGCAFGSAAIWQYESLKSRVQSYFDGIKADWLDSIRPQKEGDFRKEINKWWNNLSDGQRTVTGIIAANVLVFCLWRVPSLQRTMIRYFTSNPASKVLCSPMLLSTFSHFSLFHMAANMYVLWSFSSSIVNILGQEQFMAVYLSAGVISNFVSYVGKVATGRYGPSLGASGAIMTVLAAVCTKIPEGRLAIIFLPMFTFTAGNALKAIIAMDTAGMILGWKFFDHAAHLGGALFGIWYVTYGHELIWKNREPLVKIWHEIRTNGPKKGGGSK
Procedure, shortened: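 PINK1-induced HEK293 T-REx cells on poly-L-lysine slides were co-transfected with mito-mCherry and Parkin-mEGFP using PEI. Nuclei were stained with Hoechst (1 μg/mL) before treatment, and cells were treated for 3 h alongside DMSO, CCCP and Antimycin A. Parkin colocalisation with mitochondria was judged by fluorescence microscopy and line-scan pixel intensity plots.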

[2] = target: T1, Presenilin-associated rhomboid-like protein, mitochondrial (Homo sapiens); assay: Inhibition of human PARL expressed in human T-REx-293 cells overexpressing PINK1 transfected with HA-Parkin-IRES-GFP assessed as increase in Parkin level in mitochondrial fraction at 5 uM incubated for 22 hrs by immunoblot analysis; type: mitochondria
Procedure, shortened: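 PINK1-induced HEK293 T-REx cells were transiently transfected with HA-Parkin-IRES-GFP (100 ng per 6-well, linear PEI). They were treated for 22 h, with DMSO, CCCP (10 μM, 3 h) and Antimycin A (30 μM, 3 h) as comparators. Cells were fractionated into cytosolic and mitochondrial fractions and immunoblotted (AIF, β-actin controls); n = 3, unpaired t-test.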

[3] = target: T1, Presenilin-associated rhomboid-like protein, mitochondrial (Homo sapiens); assay: Inhibition of human PARL expressed in human Flp-In-T-REx-293 cells overexpressing PINK1 assessed as stabilization of 62 kDa PINK1 by measuring its inner mitochondrial level at 5 uM incubated for 3 hrs followed by proteinase K treatment by immunoblot analysis; type: cell-based
Procedure, shortened: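 PINK1 was induced in HEK293 T-REx cells by doxycycline and treated for 3 h, with DMSO and CCCP as comparators. Mitochondria were isolated at 4 °C in EGTA-free isolation buffer and exposed to proteinase K for 1 h, then PMSF (2.5 mM, 15 min). PINK1 forms were read by immunoblot, with AIF and VDAC as fractionation controls.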

[4] = tested on: HEK-293T; assay: Disruption of mitochondrial membrane potential in human HEK293T cells at 5 uM incubated for 3 hrs by JC-1 staining method; type: functional, cell-based
[5] = target: T1, Presenilin-associated rhomboid-like protein, mitochondrial (Homo sapiens); assay: Inhibition of human PARL expressed in human Flp-In-T-REx-293 cells overexpressing PINK1 assessed as stabilization of 62 kDa PINK1 at 0.1 to 30 uM incubated for 8 hrs by immunoblot analysis; type: cell-based; conditions: dose 0.1-30 µM
Procedure, shortened: (§1)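 HEK293 T-REx cells with inducible PINK1 were grown in DMEM with 10% FBS, GlutaMAX, pyruvate, hygromycin and blasticidin. PINK1 was induced with 0.3 μg/mL doxycycline for 24 h. Cells were treated for 8 h, with DMSO and CCCP (10 μM, 3 h) as comparators. Cleaved PINK1 forms were resolved by immunoblot of whole-cell samples.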

[6] = target: T1, Presenilin-associated rhomboid-like protein, mitochondrial (Homo sapiens); assay: Inhibition of human PARL expressed in human HEK293T cells assessed as stabilization of 62 kDa PINK1 at 5 uM incubated for 8 hrs by immunoblot analysis; type: cell-based
Procedure, shortened: (§2)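 Parental HEK293T cells (endogenous PINK1) were treated for 8 h, with DMSO or CCCP as comparators. Mitochondrial membranes were enriched by hypotonic needle lysis, 100,000 × g pelleting and 100 mM Na2CO3 extraction through a sucrose cushion. PINK1 was then read by immunoblot, with VDAC as fractionation control; n = 3, means ± SEM.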

[7] = target: T1, Presenilin-associated rhomboid-like protein, mitochondrial (Homo sapiens); assay: Inhibition of human PARL expressed in human Flp-In-T-REx-293 cells overexpressing PINK1 assessed as stabilization of 66 kDa PINK1 at 0.1 to 30 uM incubated for 8 hrs by immunoblot analysis; type: cell-based; conditions: dose 0.1-30 µM; procedure, shortened: as §1
[8] = target: T1, Presenilin-associated rhomboid-like protein, mitochondrial (Homo sapiens); assay: Inhibition of human PARL expressed in human Flp-In-T-REx-293 cells overexpressing PINK1 with OMA1 knockdown assessed as stabilization of 62 kDa PINK1 at 10 uM incubated for 8 hrs by immunoblot analysis; type: cell-based
Procedure, shortened: (§3)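 PINK1-inducible HEK293 T-REx cells were transfected with 20 nM siRNA using RNAiMAX and analysed five days later. PINK1 was induced with doxycycline. Cells were treated for 8 h with 10 μM or DMSO. Read-out was immunoblot, with β-actin as loading control.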

[9] = target: T1, Presenilin-associated rhomboid-like protein, mitochondrial (Homo sapiens); assay: Inhibition of human PARL expressed in human Flp-In-T-REx-293 cells overexpressing PINK1 assessed as stabilization of 53 kDa PINK1 at 0.1 to 30 uM incubated for 8 hrs by immunoblot analysis; type: cell-based; conditions: dose 0.1-30 µM; procedure, shortened: as §1
[10] = target: T1, Presenilin-associated rhomboid-like protein, mitochondrial (Homo sapiens); assay: Inhibition of human PARL expressed in human Flp-In-T-REx-293 cells overexpressing PINK1 assessed as stabilization of 53 kDa PINK1 at outer mitochondrial membrane at 5 uM incubated for 6 hrs followed by proteinase K treatment by immunoblot analysis; type: cell-based
Procedure, shortened: (§4)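 PINK1 was induced in HEK293 T-REx cells (doxycycline 0.3 μg/mL, 24 h), then treated for 6 h. Cells were lysed directly, or mitochondria were isolated by needle lysis and 10,000 × g centrifugation and digested with proteinase K for 30 min, then 2.5 mM PMSF for 15 min. Read-out was immunoblot, with AIF as fractionation control.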

[11] = target: T1, Presenilin-associated rhomboid-like protein, mitochondrial (Homo sapiens); assay: Inhibition of human PARL expressed in human Flp-In-T-REx-293 cells overexpressing PINK1 assessed as stabilization of 66 kDa PINK1 at outer mitochondrial membrane at 5 uM incubated for 6 hrs followed by proteinase K treatment by immunoblot analysis; type: cell-based; procedure, shortened: as §4
[12] = target: T1, Presenilin-associated rhomboid-like protein, mitochondrial (Homo sapiens); assay: Inhibition of human PARL expressed in human HEK293T cells assessed as stabilization of 66 kDa PINK1 at 5 uM incubated for 8 hrs by immunoblot analysis; type: cell-based; procedure, shortened: as §2
[13] = target: T1, Presenilin-associated rhomboid-like protein, mitochondrial (Homo sapiens); assay: Inhibition of human PARL expressed in human Flp-In-T-REx-293 cells overexpressing PINK1 with OMA1 knockdown assessed as stabilization of 53 kDa PINK1 at 10 uM incubated for 8 hrs by immunoblot analysis; type: cell-based; procedure, shortened: as §3

Structure (SMILES) | inhibition [1] | inhibition [2] | inhibition [3] | Activity [4] | inhibition [5] | inhibition [6] | inhibition [7] | inhibition [8] | inhibition [9] | inhibition [10] | inhibition [11] | inhibition [12] | inhibition [13]
CCCCCC[C@H]1C(=O)O[C@H](C)[C@H](NC(=O)c2cccc(NC=O)c2O)C(=O)O[C@@H](C)[C@@H]1OC(=O)CC(C)C | inactive | Active | – | – | – | – | – | – | – | – | – | – | –
N#CC(C#N)=NNc1cccc(Cl)c1 | – | Active | inactive | Active | – | – | – | – | – | – | – | – | –
CC(=O)N[C@@H](C)C(=O)N[C@H](C(=O)N[C@@H](Cc1ccccc1)C(=O)N[C@@H](CC(C)C)C(=O)N[C@@H](C)C(=O)C(=O)NCCCCc1ccccc1)C(C)C (Ac-AVFL[X1]-{NH(4-phenylbutyl)}) | Active | Active | Active | inactive | Dose-Dependent Effect | Active | Dose-Dependent Effect | Active | Dose-Dependent Effect | inactive | inactive | Active | Active
